Experiments:
[1] = system: Human immunodeficiency virus 1; assay: Antiviral activity against HIV1 with reverse transcriptase Y188L mutation in human CEM cells assessed as protection against virus-induced cytopathicity; format: functional, organism-based; settings: Human immunodeficiency virus 1, CCRF-CEM
How it was run: (§1)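 CEM cells (~3 × 10⁵ cells/mL) were infected with ~100 CCID₅₀ virus per mL and seeded with serial compound dilutions. After 4 days at 37 °C, syncytium (giant cell) formation was scored microscopically. EC₅₀ is the concentration giving 50% protection against virus cytopathicity.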

[2] = system: Respiratory syncytial virus; assay: Antiviral activity against RSV Long in human HeLa cells assessed as protection against virus-induced cytopathicity; format: functional, organism-based
How it was run: (§2)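 Confluent cell monolayers inoculated with 100 CCID₅₀ virus. After 1-2 h adsorption, residual virus removed and cultures incubated with varying compound concentrations. Cytopathicity scored once it reached completion in untreated infected controls. EC₅₀ = dose reducing virus-induced cytopathogenicity by 50%.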

Sindbis virus = assay: Antiviral activity against Sindbis virus in african green monkey Vero cells assessed as protection against virus-induced cytopathicity; format: functional, organism-based; how it was run: as §2
[3] = biological target: Human immunodeficiency virus type 1 reverse transcriptase (Human immunodeficiency virus 1, UniProt Q72547, K103N); assay: Inhibition of HIV1 reverse transcriptase p66/p51 K103N mutant; settings: read-out: IC50
How it was run: (§3)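 Substrate was 0.5 µg poly(rA)/oligo(dT) 10:1 (0.3 µM 3′-OH ends) with 10 µM [³H]dTTP, at 37 °C. Acid-precipitable radioactivity was counted on GF/C filters after TCA washes.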

[4] = system: Vesicular stomatitis virus; assay: Antiviral activity against VSV in human HEL cells assessed as protection against virus-induced cytopathicity; format: functional, organism-based
Influenza A virus [5] = assay: Antiviral activity against influenza H1N1 virus in MDCK cells assessed as reduction of virus-induced cytopathicity by MTS method; format: functional, organism-based; settings: Influenza A virus, H1N1, MDCK
Coxsackievirus B4 [6] = assay: Antiviral activity against Coxsackievirus B4 in african green monkey Vero cells assessed as protection against virus-induced cytopathicity; format: functional, organism-based; settings: Enterovirus B; how it was run: as §2
[7] = system: Human immunodeficiency virus 1; assay: Antiviral activity against HIV1 3B in human CEM cells assessed as protection against virus-induced cytopathicity after 4 days; format: functional, organism-based; settings: Human immunodeficiency virus 1, 3B, CCRF-CEM, 96 h
How it was run: (§4)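 CEM cells (~3 × 10⁵ cells/mL) infected with ~100 CCID₅₀ per mL of HIV-1 (IIIB) or HIV-2 (ROD), then seeded into wells containing compound dilutions. After 4 days at 37 °C, syncytium (giant cell) formation was examined microscopically. EC₅₀ = concentration protecting CEM cells from HIV cytopathicity by 50%.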

Influenza A virus H3N2 [8] = assay: Antiviral activity against influenza H3N2 virus in MDCK cells assessed as reduction of virus-induced cytopathicity by visual cytopathic effect scoring method; format: functional, organism-based
Influenza A virus [9] = assay: Antiviral activity against influenza H1N1 virus in MDCK cells assessed as reduction of virus-induced cytopathicity by visual cytopathic effect scoring method; format: functional, organism-based
[10] = biological target: Human immunodeficiency virus type 1 reverse transcriptase (Human immunodeficiency virus 1, UniProt Q72547, Y181I); assay: Inhibition of HIV1 reverse transcriptase p66/p51 Y181I mutant; settings: read-out: IC50; how it was run: as §3
Human alphaherpesvirus 2 = assay: Antiviral activity against HSV2 G in human HEL cells assessed as protection against virus-induced cytopathicity; format: functional, organism-based; settings: Human alphaherpesvirus 2, strain G; how it was run: as §2
[11] = Cytotoxicity against human HeLa cells assessed as drug level causing microscopically detectable alteration of normal cell morphology after 3 days; format: cell-based
How it was run: (§5)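 Serial compound dilutions added to confluent HeLa or Vero monolayers. MCC = minimum concentration causing microscopically detectable alteration of cell morphology after 3 days of incubation.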

[12] = system: Human immunodeficiency virus 1; assay: Antiviral activity against HIV1 with reverse transcriptase Y181I mutation in human CEM cells assessed as protection against virus-induced cytopathicity; format: functional, organism-based; settings: Human immunodeficiency virus 1, CCRF-CEM; how it was run: as §1
Influenza B virus [13] = assay: Antiviral activity against influenza B virus in MDCK cells assessed as reduction of virus-induced cytopathicity by MTS method; format: functional, organism-based
Felid alphaherpesvirus 1 = assay: Antiviral activity against Feline herpesvirus in feline […] cells assessed as inhibition of virus-induced cytopathicity; format: functional, organism-based
[14] = system: Human immunodeficiency virus 1; assay: Antiviral activity against HIV1 with reverse transcriptase L100I mutation in human CEM cells assessed as protection against virus-induced cytopathicity; format: functional, organism-based; settings: Human immunodeficiency virus 1, CCRF-CEM; how it was run: as §1
Feline coronavirus = assay: Antiviral activity against Feline coronavirus in feline […] cells assessed as inhibition of virus-induced cytopathicity; format: functional, organism-based; settings: Alphacoronavirus 1
L1210 = assay: Antiproliferative activity against mouse L1210 cells after 2 days; format: cell-based; settings: L1210, 48 h
How it was run: (§6)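 Cells seeded at 5 × 10⁴ to 7.5 × 10⁴ cells/200 µL with or without serial compound dilutions; incubated at 37 °C for 2 days (L1210) or 3 days (Molt4/C8, CEM). Cell numbers counted with a Coulter counter. CC₅₀ = concentration reducing proliferation by 50% versus untreated controls, read from plots of cell number (% of control) against concentration. Means of at least two independent experiments.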

Human alphaherpesvirus 1 [15] = assay: Antiviral activity against thymidine kinase deficient and acyclovir resistant HSV1 KOS in human HEL cells assessed as protection against virus-induced cytopathicity; format: functional, organism-based; settings: Human alphaherpesvirus 1, KOS
CCRF-CEM = assay: Antiproliferative activity against human CEM cells after 3 days; format: cell-based; settings: 72 h; how it was run: as §6
Vaccinia virus = assay: Antiviral activity against Vaccinia virus Lederle in human HEL cells assessed as protection against virus-induced cytopathicity; format: functional, organism-based; settings: Orthopoxvirus vaccinia
[16] = Cytotoxicity against MDCK cells assessed as drug level causing microscopically detectable alteration of normal cell morphology; format: cell-based, Canis lupus familiaris; settings: dog
[17] = Antiproliferative activity against human Molt4/C8 cells after 3 days; format: cell-based; settings: MOLT-4, 72 h; how it was run: as §6
Human respirovirus 3 = assay: Antiviral activity against Parainfluenza virus type 3 in african green monkey Vero cells assessed as protection against virus-induced cytopathicity; format: functional, organism-based; settings: Human respirovirus 3, Vero; how it was run: as §2
[18] = Cytotoxicity against feline CRFK cells by MTS assay; format: cell-based, Felis catus; settings: cat
[19] = system: Human immunodeficiency virus 1; assay: Antiviral activity against HIV1 with reverse transcriptase Y181C mutation in human CEM cells assessed as protection against virus-induced cytopathicity; format: functional, organism-based; settings: Human immunodeficiency virus 1, CCRF-CEM; how it was run: as §1
[20] = Cytotoxicity against human HEL cells assessed as drug level causing microscopically detectable alteration of normal cell morphology after 3 days; format: cell-based
[21] = system: Human immunodeficiency virus 2; assay: Antiviral activity against HIV2 ROD in human CEM cells assessed as protection against virus-induced cytopathicity after 4 days; format: functional, organism-based; settings: Human immunodeficiency virus 2, ROD, CCRF-CEM, 96 h; how it was run: as §4
[22] = biological target: Human immunodeficiency virus type 1 reverse transcriptase (Human immunodeficiency virus 1, UniProt Q72547, L100I); assay: Inhibition of HIV1 reverse transcriptase p66/p51 L100I mutant; settings: read-out: IC50; how it was run: as §3
[23] = system: Mammalian orthoreovirus 1; assay: Antiviral activity against Reovirus 1 in african green monkey Vero cells assessed as protection against virus-induced cytopathicity; format: functional, organism-based; settings: Mammalian orthoreovirus 1, Vero; how it was run: as §2
[24] = system: Vesicular stomatitis virus; assay: Antiviral activity against VSV in human HeLa cells assessed as protection against virus-induced cytopathicity; format: functional, organism-based
Influenza A virus H3N2 [25] = assay: Antiviral activity against influenza H3N2 virus in MDCK cells assessed as reduction of virus-induced cytopathicity by MTS method; format: functional, organism-based
[26] = biological target: Human immunodeficiency virus type 1 reverse transcriptase (Human immunodeficiency virus 1, UniProt Q72547); assay: Inhibition of HIV1 reverse transcriptase p66/p51; settings: read-out: IC50
[27] = Cytotoxicity against african green monkey Vero cells assessed as drug level causing microscopically detectable alteration of normal cell morphology after 3 days; format: cell-based; settings: chlorocebus sabaeus; how it was run: as §5
Punta Toro virus = assay: Antiviral activity against Punta Toro virus in african green monkey Vero cells assessed as protection against virus-induced cytopathicity; format: functional, organism-based; how it was run: as §2
Human alphaherpesvirus 1 [28] = assay: Antiviral activity against HSV1 KOS in human HEL cells assessed as protection against virus-induced cytopathicity; format: functional, organism-based; settings: Human alphaherpesvirus 1, KOS
[29] = system: Human immunodeficiency virus 1; assay: Antiviral activity against HIV1 with reverse transcriptase K103N mutation in human CEM cells assessed as protection against virus-induced cytopathicity; format: functional, organism-based; settings: Human immunodeficiency virus 1, CCRF-CEM; how it was run: as §1
Influenza B virus [30] = assay: Antiviral activity against influenza B virus in MDCK cells assessed as reduction of virus-induced cytopathicity by visual cytopathic effect scoring method; format: functional, organism-based
Coxsackievirus B4 [31] = assay: Antiviral activity against Coxsackievirus B4 in human HeLa cells assessed as protection against virus-induced cytopathicity; format: functional, organism-based; settings: Enterovirus B; how it was run: as §2
[32] = Cytotoxicity against MDCK cells by MTS assay; format: cell-based, Canis lupus familiaris; settings: dog

With `Cc1cc(C)cc(S(=O)(=O)c2c(C(=O)NCCC(N)=O)[nH]c3ccc(Cl)cc23)c1` the IC50 [1] was at least 1000 nM, the EC50 [2] was over 4 µM and the EC50 (Sindbis virus) was over 20 µM. For the same compound, the IC50 [3] was 351 nM, the EC50 [4] was over 4 µM and the EC50 (Influenza A virus [5]) was over 4 µM. For the same compound, the EC50 (Coxsackievirus B4 [6]) was 12 µM, the EC50 [7] was 1 nM and the EC50 (Influenza A virus H3N2 [8]) was over 4 µM. The EC50 (Influenza A virus [9]) was over 4 µM, the IC50 [10] was 5.05 µM and the EC50 (Human alphaherpesvirus 2) was over 4 µM. The MCC at 72 h [11] was 20 µM, the IC50 [12] was over 1000 nM and the EC50 (Influenza B virus [13]) was over 4 µM. For the same compound, the EC50 (Felid alphaherpesvirus 1) was over 4 µM, the IC50 [14] was 7 nM and the EC50 (Feline coronavirus) was over 4 µM. It also gave an IC50 (L1210) of 26 µM, an EC50 (Human alphaherpesvirus 1 [15]) of over 4 µM and an IC50 (CCRF-CEM) of 16 µM. The EC50 (Vaccinia virus) was over 4 µM, the MCC [16] was 20 µM and the IC50 [17] was 9 µM. The EC50 (Human respirovirus 3) was over 20 µM, the CC50 [18] was 1700 nM and the IC50 [19] was 78 nM. The MCC at 72 h [20] was 20 µM, the EC50 [21] was over 10 µM and the IC50 [22] was 143 nM. For the same compound, the EC50 [23] was over 20 µM, the EC50 [24] was over 4 µM and the EC50 (Influenza A virus H3N2 [25]) was over 4 µM. For the same compound, the IC50 [26] was 27 nM, the MCC at 72 h [27] was 100 µM and the EC50 (Punta Toro virus) was over 20 µM. The EC50 (Human alphaherpesvirus 1 [28]) was over 4 µM, the IC50 [29] was 19 nM and the EC50 (Influenza B virus [30]) was over 4 µM. For the same compound, the EC50 (Coxsackievirus B4 [31]) was over 4 µM and the CC50 [32] was 9.7 µM.

Reference: ChEMBL document CHEMBL1153955, “Indolylarylsulfones bearing natural and unnatural amino acids. Discovery of potent inhibitors of HIV-1 non-nucleoside wild type and resistant mutant strains reverse transcriptase and coxsackie B4 virus” (J Med Chem, 2009)
